Data taken from ChEMBL document CHEMBL1765024, “Fluorescent cyclin-dependent kinase inhibitors block the proliferation of human breast cancer cells” (Bioorg Med Chem, 2011).
Activity calls are given as the source filed them. No cut-off for these calls is given here.

Columns and labels:
MDA-MB-231 [1] = test: Induction of apoptosis in human MDA-MB-231 cells assessed as decrease in Bcl2 protein level at 10 uM after 48 hrs by Western blotting; type: functional, cell-based
Outline: (§1)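 MDA-MB-231 cells were treated with vehicle or 10 µM compound for 48 h (and 72 h). Lysates were cleared and protein measured by BCA. Equal protein was run on 10% SDS–PAGE and transferred to PVDF, blocked in 5% milk overnight, and probed 2 h with anti-Bcl-2, Bax or PARP. HRP secondary was applied for 1 h, with ECL detection.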

MDA-MB-231 [2] = test: Induction of apoptosis in human MDA-MB-231 cells assessed as increase in Bax protein level at 10 uM after 48 hrs by Western blotting; type: functional, cell-based; outline: as §1
MDA-MB-231 [3] = test: Induction of apoptosis in human MDA-MB-231 cells assessed as decrease in caspase 3 protein level at 10 uM after 48 hrs by Western blotting; type: functional, cell-based
MDA-MB-231 [4] = test: Induction of apoptosis in human MDA-MB-231 cells assessed as decrease in caspase 7 protein level at 10 uM after 48 hrs by Western blotting; type: functional, cell-based
MDA-MB-231 [5] = test: Induction of apoptosis in human MDA-MB-231 cells assessed as induction of PARP cleavage at 10 uM after 48 hrs by Western blotting; type: functional, cell-based; outline: as §1
MCF7 [6] = test: Induction of apoptosis in human MCF7 cells assessed as viable cells at 10 uM after 24 hrs using annexinV-propidium iodide staining by flow cytometry (reference value: 70.32%); type: functional; details: MCF7, 24 h, read-out: Activity
MCF7 [7] = test: Induction of apoptosis in human MCF7 cells assessed as early apoptotic cells at 10 uM after 24 hrs using annexinV-propidium iodide staining by flow cytometry (reference value: 4.24%); type: functional
MCF7 [8] = test: Induction of apoptosis in human MCF7 cells assessed as late apoptotic cells at 10 uM after 24 hrs using annexinV-propidium iodide staining by flow cytometry (reference value: 13.35%); type: functional
MCF7 [9] = test: Induction of apoptosis in human MCF7 cells assessed as necrotic cells at 10 uM after 24 hrs using annexinV-propidium iodide staining by flow cytometry (reference value: 12.09%); type: functional
MDA-MB-231 [10] = test: Cell cycle arrest in human MDA-MB-231 cells assessed as accumulation at G2/M phase at 5 to 10 uM after 16 to 40 hrs using propidium iodide staining by flow cytometry; type: functional, cell-based
Outline: (§2)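 Asynchronous cells were treated with 5 or 10 µM compound or DMSO for 24 h (also 16 and 40 h). They were trypsinized, washed in PBS and fixed/permeabilized in 70% ethanol. Staining was with RNase and propidium iodide for 30 min in the dark at room temperature, followed by flow cytometry. Phase percentages are given minus DMSO control; mean of triplicates.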

MDA-MB-231 [11] = test: Induction of apoptosis in human MDA-MB-231 cells assessed as aberrant gross morphological changes at 10 uM after 48 hrs using propidium iodide staining by confocal microscopic analysis; type: functional, cell-based
MDA-MB-231 [12] = test: Induction of apoptosis in human MDA-MB-231 cells assessed as decrease in cell number at 10 uM after 48 hrs using propidium iodide staining by confocal microscopic analysis; type: functional, cell-based
MCF7 [13] = test: Antiproliferative activity against human MCF7 cells expressing estrogen receptor after 48 hrs by WST-1 assay; type: functional, cell-based; details: MCF7, 48 h
Outline: (§3)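 Cells seeded at 3000/well in DMEM with 10% FBS and left 24 h. Compounds in DMSO were serially diluted in medium (1–100 µM) and added in triplicate. WST-1 was read 48 h after addition: 2–3 h incubation, absorbance at 450 nm with 630 nm reference. IC50 interpolated from log concentration versus fraction surviving; mean (SEM) of triplicate experiments.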

MDA-MB-231 [14] = test: Antiproliferative activity against estrogen receptor-deficient human MDA-MB-231 cells after 48 hrs by WST-1 assay; type: functional, cell-based; details: MDA-MB-231, 48 h; outline: as §3
[15] = molecular target: CDK9/cyclin T1 (Homo sapiens) (UniProt O60563+P50750); test: Inhibition of at human CDK9/cyclin T1 at 0.1 uM after 40 mins relative to control; type: protein-complex assay
Outline: (§4)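 Radiometric screen at 100 nM compound against purified human CDK/cyclin (5–10 mU). Incubation 40 min at room temperature, stopped with phosphoric acid. Read by filtermat scintillation. Activity expressed as % of control, N = 2.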

[16] = molecular target: Cyclin-dependent kinase 7/ cyclin H (Homo sapiens) (UniProt P51946+P50613); test: Inhibition of human CDK7/cyclinH/MAT1 at 0.1 uM after 40 mins relative to control; type: protein-complex assay; outline: as §4
[17] = molecular target: CDK3/cyclin E (Homo sapiens) (UniProt P24864+O96020+Q00526); test: Inhibition of human CDK3/cyclin E at 0.1 uM after 40 mins relative to control; type: protein-complex assay; outline: as §4
Sequence of CDK3/cyclin E (Homo sapiens) (O96020 whole entry, looked up): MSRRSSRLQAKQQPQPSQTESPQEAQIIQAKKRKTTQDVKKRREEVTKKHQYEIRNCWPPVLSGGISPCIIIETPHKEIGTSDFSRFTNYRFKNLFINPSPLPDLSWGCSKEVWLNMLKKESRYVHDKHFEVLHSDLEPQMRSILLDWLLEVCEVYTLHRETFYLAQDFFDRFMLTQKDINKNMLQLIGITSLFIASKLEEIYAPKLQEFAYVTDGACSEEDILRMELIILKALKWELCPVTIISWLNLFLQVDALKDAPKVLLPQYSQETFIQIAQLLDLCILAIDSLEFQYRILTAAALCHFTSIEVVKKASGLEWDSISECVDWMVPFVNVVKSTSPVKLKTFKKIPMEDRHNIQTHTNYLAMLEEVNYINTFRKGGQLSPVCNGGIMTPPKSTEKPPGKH
Sequence of CDK3/cyclin E (Homo sapiens) (P24864 whole entry, looked up): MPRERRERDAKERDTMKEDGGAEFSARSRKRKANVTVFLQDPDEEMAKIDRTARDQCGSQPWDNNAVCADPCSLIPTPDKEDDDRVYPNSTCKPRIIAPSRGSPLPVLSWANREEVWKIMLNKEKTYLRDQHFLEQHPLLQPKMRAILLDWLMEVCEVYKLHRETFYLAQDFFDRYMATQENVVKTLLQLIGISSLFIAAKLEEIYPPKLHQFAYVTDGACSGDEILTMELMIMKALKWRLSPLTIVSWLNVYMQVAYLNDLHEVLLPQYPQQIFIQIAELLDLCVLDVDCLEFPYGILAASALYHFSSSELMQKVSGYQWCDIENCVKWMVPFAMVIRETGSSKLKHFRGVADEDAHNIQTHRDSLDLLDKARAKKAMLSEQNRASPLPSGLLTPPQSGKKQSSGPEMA
Sequence of CDK3/cyclin E (Homo sapiens) (Q00526 whole entry, looked up): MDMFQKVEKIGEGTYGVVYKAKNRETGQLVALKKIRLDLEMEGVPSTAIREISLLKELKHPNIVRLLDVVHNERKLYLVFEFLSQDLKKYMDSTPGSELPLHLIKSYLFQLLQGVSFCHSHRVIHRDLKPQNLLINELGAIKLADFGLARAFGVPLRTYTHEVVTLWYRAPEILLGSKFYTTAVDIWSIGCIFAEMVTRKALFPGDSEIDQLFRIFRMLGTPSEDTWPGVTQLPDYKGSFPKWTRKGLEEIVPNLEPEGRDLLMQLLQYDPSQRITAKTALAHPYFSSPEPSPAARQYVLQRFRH

MDA-MB-231 [18] = test: Cell cycle arrest in human MDA-MB-231 cells assessed as accumulation at G2/M phase at 5 to 10 uM after 24 hrs using propidium iodide staining by flow cytometry; type: functional, cell-based; outline: as §2
MCF7 [19] = test: Cell cycle arrest in human MCF7 cells assessed as accumulation at G2/M phase at 5 to 10 uM after 24 hrs using propidium iodide staining by flow cytometry; type: functional, cell-based; outline: as §2
MDA-MB-231 [20] = test: Cell cycle arrest in human MDA-MB-231 cells assessed as accumulation at sup G1 phase at 5 to 10 uM after 24 hrs using propidium iodide staining by flow cytometry; type: functional, cell-based; outline: as §2
MCF7 [21] = test: Cell cycle arrest in human MCF7 cells assessed as accumulation at sub G1 phase at 5 to 10 uM after 24 hrs using propidium iodide staining by flow cytometry; type: functional, cell-based; outline: as §2
MCF7 [22] = test: Cell cycle arrest in human MCF7 cells assessed as accumulation at G2/M phase at 5 to 10 uM after 16 to 40 hrs using propidium iodide staining by flow cytometry; type: functional, cell-based; outline: as §2
MCF7 [23] = test: Induction of apoptosis in human MCF7 cells assessed as aberrant gross morphological changes at 10 uM after 48 hrs using propidium iodide staining by confocal microscopic analysis; type: functional, cell-based
MCF7 [24] = test: Induction of apoptosis in human MCF7 cells assessed as decrease in cell number at 10 uM after 48 hrs using propidium iodide staining by confocal microscopic analysis; type: functional, cell-based
[25] = molecular target: T1, Cyclin-dependent kinase 5/CDK5 activator 1 (Homo sapiens) (UniProt Q00535+Q15078); details: at 0.1 µM
T1 sequence (Q00535 whole entry): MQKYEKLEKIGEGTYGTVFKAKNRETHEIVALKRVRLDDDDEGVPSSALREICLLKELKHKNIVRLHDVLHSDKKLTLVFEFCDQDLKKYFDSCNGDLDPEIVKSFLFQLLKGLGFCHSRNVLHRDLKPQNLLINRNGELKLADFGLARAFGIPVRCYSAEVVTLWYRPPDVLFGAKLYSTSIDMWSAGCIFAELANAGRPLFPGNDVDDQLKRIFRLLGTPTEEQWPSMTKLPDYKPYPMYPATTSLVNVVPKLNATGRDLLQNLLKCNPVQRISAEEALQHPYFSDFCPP
T1 sequence (Q15078 99-307 partner limits assumed): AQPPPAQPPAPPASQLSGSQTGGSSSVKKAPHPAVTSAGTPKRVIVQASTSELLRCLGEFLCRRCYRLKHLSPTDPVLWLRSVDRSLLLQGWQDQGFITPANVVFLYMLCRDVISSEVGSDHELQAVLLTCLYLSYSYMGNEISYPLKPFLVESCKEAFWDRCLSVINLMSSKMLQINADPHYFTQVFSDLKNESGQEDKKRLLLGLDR

[26] = molecular target: T1, Cyclin-dependent kinase 5/CDK5 activator 1 (Homo sapiens); details: at 0.1 µM; remark: listed apart in the source
[27] = molecular target: Cyclin-dependent kinase 1/cyclin B1 (Homo sapiens) (UniProt P06493+P14635); details: at 0.1 µM
Sequence of Cyclin-dependent kinase 1/cyclin B1 (Homo sapiens) (P06493 whole entry, looked up): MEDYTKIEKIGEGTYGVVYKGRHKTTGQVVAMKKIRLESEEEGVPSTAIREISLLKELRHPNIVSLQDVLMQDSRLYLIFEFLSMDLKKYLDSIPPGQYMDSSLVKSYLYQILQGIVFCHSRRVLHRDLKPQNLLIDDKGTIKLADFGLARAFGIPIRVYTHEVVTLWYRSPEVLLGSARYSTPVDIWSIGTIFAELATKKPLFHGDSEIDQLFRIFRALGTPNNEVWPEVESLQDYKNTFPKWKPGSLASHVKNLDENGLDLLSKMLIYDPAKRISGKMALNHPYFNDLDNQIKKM
Sequence of Cyclin-dependent kinase 1/cyclin B1 (Homo sapiens) (P14635 whole entry, looked up): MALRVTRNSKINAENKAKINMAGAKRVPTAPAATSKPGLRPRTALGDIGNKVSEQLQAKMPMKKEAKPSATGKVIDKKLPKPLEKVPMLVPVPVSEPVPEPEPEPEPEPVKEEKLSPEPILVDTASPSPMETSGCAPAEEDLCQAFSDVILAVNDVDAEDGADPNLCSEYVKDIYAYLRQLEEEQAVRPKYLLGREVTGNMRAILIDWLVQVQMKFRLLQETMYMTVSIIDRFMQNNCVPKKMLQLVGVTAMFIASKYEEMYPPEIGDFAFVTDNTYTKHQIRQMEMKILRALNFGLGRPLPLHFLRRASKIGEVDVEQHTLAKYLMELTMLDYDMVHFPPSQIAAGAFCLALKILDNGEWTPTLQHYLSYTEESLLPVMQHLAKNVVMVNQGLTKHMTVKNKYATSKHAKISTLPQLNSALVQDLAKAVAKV

MDA-MB-231 [28] = test: Induction of apoptosis in human MDA-MB-231 cells assessed as decrease in Bcl2 protein level at 40 uM after 48 hrs by Western blotting; type: functional, cell-based
Outline: (§5)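 Cells treated with vehicle or compound, then lysed in NP-40/Triton X-100 buffer with protease and phosphatase inhibitors. Lysate protein measured by BCA, and equal protein run on 10% SDS–PAGE and transferred to PVDF. Blocked overnight in 5% milk/TBST, primary antibody 2 h, HRP secondary 1 h, ECL detection.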

MDA-MB-231 [29] = test: Induction of apoptosis in human MDA-MB-231 cells assessed as increase in Bax protein level at 40 uM after 48 hrs by Western blotting; type: functional, cell-based; outline: as §5
MDA-MB-231 [30] = test: Induction of apoptosis in human MDA-MB-231 cells assessed as decrease in caspase 3 protein level at 40 uM after 48 hrs by Western blotting; type: functional, cell-based; outline: as §5
MDA-MB-231 [31] = test: Induction of apoptosis in human MDA-MB-231 cells assessed as decrease in caspase 7 protein level at 40 uM after 48 hrs by Western blotting; type: functional, cell-based; outline: as §5
MDA-MB-231 [32] = test: Cell cycle arrest in human MDA-MB-231 cells assessed as accumulation at G2/M phase treated at 5 uM for 24 hrs measured after drug washout following 48 hrs growth recovery using propidium iodide staining by flow cytometry; type: functional, cell-based
Outline: (§6)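 Exponentially growing cells exposed 24 h, then held a further 48 h in compound-free medium. Cells trypsinized, pelleted, PBS-washed, permeabilized in 70% ethanol, stained 30 min in the dark at room temperature with PI plus RNase, and analysed by flow cytometry. Phase percentages given after subtracting untreated control. Mean of triplicate experiments.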

MDA-MB-231 [33] = test: Cell cycle arrest in human MDA-MB-231 cells assessed as accumulation at G2/M phase treated at 10 uM for 24 hrs measured after drug washout following 48 hrs growth recovery using propidium iodide staining by flow cytometry; type: functional, cell-based; outline: as §6
[34] = Antiproliferative activity against human CL 10.3 cells expressing p-glycoprotein after 72 hrs by WST-1 assay; type: functional, cell-based
Outline: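 MCF-7 and its P-glycoprotein-overexpressing MDR subline CL 10.3 were grown in DMEM with 10% heat-inactivated FBS. Compounds in DMSO were serially diluted in medium and given to cells for 72 h. Read-out was WST-1 reduction (450 nm, 630 nm reference). IC50 interpolated from log concentration versus fraction surviving; mean (SEM) of triplicates. Ratio is CL 10.3 IC50 over MCF-7 IC50.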

MDA-MB-231 [35] = test: Induction of apoptosis in human MDA-MB-231 cells assessed as reduction of cdc2 phosphorylation at T161 catalytic site at 10 uM after 24 hrs by Western blot analysis; type: functional, cell-based
Outline: (§7)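 MDA-MB-231 cells were treated with 10 µM compound for 1, 3, 6, 12 and 24 h and lysed. Equal protein was resolved by 10% SDS–PAGE and immunoblotted for phospho-cdc2 (T161, Y15), cdc2 and cyclin B, with actin as loading standard and ECL detection.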

MDA-MB-231 [36] = test: Induction of apoptosis in human MDA-MB-231 cells assessed as reduction of cdc2 phosphorylation at Y15 regulatory site at 10 uM after 24 hrs by Western blot analysis; type: functional, cell-based; outline: as §7
MCF7 [37] = test: Antiproliferative activity against human MCF7 cells expressing estrogen receptor at 100 uM after 48 hrs by WST-1 assay; type: functional, cell-based
Outline: (§8)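 Cells seeded at 3000/well in DMEM with 10% FBS and left 24 h, then given compound from DMSO stock diluted in medium at 100 µM. Survival read by WST-1 48 h after addition: 2–3 h incubation, absorbance at 450 nm with 630 nm reference; triplicate experiments.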

MDA-MB-231 [38] = test: Antiproliferative activity against estrogen receptor-deficient human MDA-MB-231 cells at 100 uM after 48 hrs by WST-1 assay; type: functional, cell-based; outline: as §8

SMILES	viability at 10 µM (MCF7 [6]) [%]	Activity (MCF7 [7]) [%]	Activity (MCF7 [8]) [%]	Activity (MCF7 [9]) [%]	IC50 (MCF7 [13]) [µM]	IC50 (MDA-MB-231 [14]) [µM]	inhibition [15] [%]	inhibition [16] [%]	inhibition [17] [%]	inhibition [25] [%]	inhibition [26] [%]	inhibition [27] [%]	other results
CC[C@H](CO)Nc1nc(Nc2ccc(C(=O)NCCNS(=O)(=O)c3cccc4c(N(C)C)cccc34)c(Cl)c2)c2ncn(C(C)C)c2n1	52.3	8.87	16.74	22.14	19.1	4.86	44	57	40	67	76	16	Activity (MDA-MB-231 [1]): Active; Activity (MDA-MB-231 [2]): Active; Activity (MDA-MB-231 [3]): Active; Activity (MDA-MB-231 [4]): Active; Activity (MDA-MB-231 [5]): Active; Activity (MDA-MB-231 [10]): Active; Activity (MDA-MB-231 [11]): Active; Activity (MDA-MB-231 [12]): Active; Activity (MDA-MB-231 [18]): Active; Activity (MCF7 [19]): Active; Activity (MDA-MB-231 [20]): Active; Activity (MCF7 [21]): Active; Activity (MCF7 [22]): Active; Activity (MCF7 [23]): Active; Activity (MCF7 [24]): Active
CC[C@H](CO)Nc1nc(NCc2ccccc2)c2ncn(C(C)C)c2n1 [SELICICLIB]	73.1	7.13	13.2	6.56		54.6	19	26					Activity (MDA-MB-231 [28]): inactive; Activity (MDA-MB-231 [29]): inactive; Activity (MDA-MB-231 [30]): inactive; Activity (MDA-MB-231 [31]): inactive; Activity (MDA-MB-231 [32]): inactive; Activity (MDA-MB-231 [33]): inactive
CC(=O)O[C@H]1C(=O)[C@@]2(C)[C@H]([C@H](OC(=O)c3ccccc3)[C@]3(O)C[C@H](OC(=O)[C@H](O)[C@@H](NC(=O)c4ccccc4)c4ccccc4)C(C)=C1C3(C)C)[C@]1(OC(C)=O)CO[C@@H]1C[C@@H]2O [PACLITAXEL]													IC50 [34]: > 50 µM
CC(C)[C@H](CO)Nc1nc(Nc2ccc(C(=O)O)c(Cl)c2)c2ncn(C(C)C)c2n1 [PURVALANOL B]					> 100	> 100	22	66	89	97	97	78	Activity (MDA-MB-231 [35]): inactive; Activity (MDA-MB-231 [36]): inactive; Activity (MCF7 [37]): inactive; Activity (MDA-MB-231 [38]): inactive
CN(C)c1cccc2c(S(=O)(=O)NCCN)cccc12 [DANSYL ETHYLENEDIAMINE]					> 100	> 100							
